In ChEMBL document CHEMBL3244057, “Diazepines. 5. Synthesis and biological action of 6-phenyl-4H-pyrrolo[1,2-a][1,4]benzodiazepines” (J Med Chem, 1978):

Experiments:
Mus musculus [1] = test: Toxicity in po dosed ddY mouse assessed as motor incoordination by rotarod test; format: organism-based; conditions: in vivo
Procedure, shortened: (§1)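 Male ddY mice (18–24 g) were dosed orally with compound suspended in 5% arabic gum, six mice per dose. Three or four doses were chosen from 100, 30, 10, 3, 1, 0.3 and 0.1 mg/kg. ED50 was calculated by the Litchfield-Wilcoxon method. Muscle relaxation was scored on an inclined wooden board, and fighting was induced by electrofootshock.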

Mus musculus [2] = test: Induction of sedative activity in po dosed ddY mouse assessed as potentiation of thiopental-induced response; format: functional; procedure, shortened: as §1
Mus musculus [3] = test: Muscle relaxant activity in po dosed ddY mouse; format: functional; procedure, shortened: as §1
Mus musculus [4] = test: Taming activity in po dosed electrofootshock-induced fighting ddY mouse; format: functional; procedure, shortened: as §1
Mus musculus [5] = test: Anticonvulsant activity in po dosed ddY mouse assessed as reduction of pentylenetetrazole-induced seizure; format: functional; procedure, shortened: as §1
Mus musculus [6] = test: Anticonvulsant activity in po dosed ddY mouse assessed as reduction of maximal electroshock-induced seizure; format: functional
[7] = Ratio of compound ED50 to diazepam ED50 for toxicity in po dosed ddY mouse assessed as motor incoordination; format: organism-based; conditions: in vivo, read-out: Ratio ED50
[8] = Acute toxicity in po dosed ddY mouse assessed as mortality measured for 2 weeks; format: organism-based; conditions: in vivo
Procedure, shortened: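 Male ddY mice (18–24 g) were dosed orally with compound suspended in 5% arabic gum. Groups of four received 1000 or 2000 mg/kg, and a group of eight received 3000 mg/kg. Deaths were recorded over a 2-week observation period.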

Clc1ccc2c(c1)C(c1ccccc1)=NCc1cccn1-2
ED50 (Mus musculus [1]): > 100 mg/kg | ED50 (Mus musculus [2]): 44 mg/kg

Clc1ccc2c(c1)C(c1ccccc1Cl)=NCc1cccn1-2
ED50 (Mus musculus [1]): > 100 mg/kg | ED50 (Mus musculus [2]): 18 mg/kg

Fc1ccccc1C1=NCc2cccn2-c2ccc(Cl)cc21
ED50 (Mus musculus [1]): > 100 mg/kg | ED50 (Mus musculus [3]): > 100 mg/kg | ED50 (Mus musculus [4]): 39 mg/kg | ED50 (Mus musculus [5]): 100 mg/kg | ED50 (Mus musculus [6]): > 100 mg/kg | ED50 (Mus musculus [2]): 5.2 mg/kg

Cc1ccc2n1-c1ccccc1C(c1ccccc1)=NC2
ED50 (Mus musculus [1]): > 100 mg/kg | ED50 (Mus musculus [3]): > 100 mg/kg | ED50 (Mus musculus [4]): > 100 mg/kg | ED50 (Mus musculus [5]): > 100 mg/kg | ED50 (Mus musculus [6]): > 100 mg/kg | ED50 (Mus musculus [2]): 22 mg/kg

Cc1ccc2n1-c1ccc(Cl)cc1C(c1ccccc1)=NC2
ED50 (Mus musculus [1]): > 100 mg/kg | ED50 (Mus musculus [3]): > 100 mg/kg | ED50 (Mus musculus [4]): > 100 mg/kg | ED50 (Mus musculus [5]): 100 mg/kg | ED50 (Mus musculus [6]): > 100 mg/kg | ED50 (Mus musculus [2]): 46 mg/kg

Cc1ccc2n1-c1ccc([N+](=O)[O-])cc1C(c1ccccc1)=NC2
ED50 (Mus musculus [1]): > 100 mg/kg | ED50 (Mus musculus [3]): > 100 mg/kg | ED50 (Mus musculus [4]): > 100 mg/kg | ED50 (Mus musculus [5]): ≥ 100 mg/kg | ED50 (Mus musculus [6]): > 100 mg/kg | ED50 (Mus musculus [2]): 5.8 mg/kg

Cc1ccc2n1-c1ccc(Cl)cc1C(c1ccccc1Cl)=NC2
ED50 (Mus musculus [1]): 100 mg/kg | ED50 (Mus musculus [2]): 2.8 mg/kg

Cc1ccc2n1-c1ccc(Cl)cc1C(c1ccccc1F)=NC2
ED50 (Mus musculus [1]): > 100 mg/kg | ED50 (Mus musculus [2]): 6.9 mg/kg

Cc1cc2n(c1C)-c1ccccc1C(c1ccccc1)=NC2
ED50 (Mus musculus [1]): > 100 mg/kg | ED50 (Mus musculus [3]): > 100 mg/kg | ED50 (Mus musculus [4]): > 100 mg/kg | ED50 (Mus musculus [5]): > 100 mg/kg | ED50 (Mus musculus [6]): > 100 mg/kg | ED50 (Mus musculus [2]): > 30 mg/kg

Cc1cc2n(c1C)-c1ccc(Cl)cc1C(c1ccccc1)=NC2
ED50 (Mus musculus [1]): > 100 mg/kg | ED50 (Mus musculus [2]): 21 mg/kg

Cc1cc2n(c1C)-c1ccc(Cl)cc1C(c1ccccc1Cl)=NC2
ED50 (Mus musculus [1]): 40 mg/kg | ED50 (Mus musculus [2]): 2.6 mg/kg

Cc1cc2n(c1C)-c1ccc(Cl)cc1C(c1ccccc1F)=NC2
ED50 (Mus musculus [1]): > 100 mg/kg | ED50 (Mus musculus [2]): 8 mg/kg

CCc1cc2n(c1C)-c1ccc(Cl)cc1C(c1ccccc1Cl)=NC2
ED50 (Mus musculus [1]): 16.2 mg/kg | ED50 (Mus musculus [2]): 0.6 mg/kg

CCc1cc2n(c1C)-c1ccc(Cl)cc1C(c1ccccc1F)=NC2
ED50 (Mus musculus [1]): > 100 mg/kg | ED50 (Mus musculus [2]): 2.2 mg/kg

CCc1cc2n(c1C)-c1ccc(Cl)cc1C(c1c(F)cccc1F)=NC2
ED50 (Mus musculus [1]): > 100 mg/kg | ED50 (Mus musculus [5]): 16.6 mg/kg | ED50 (Mus musculus [2]): 3 mg/kg

Cc1cc(C)n2c1CN=C(c1ccccc1Cl)c1cc(Cl)ccc1-2
selectivity ratio [7]: 2 | ED50 (Mus musculus [1]): 15.5 mg/kg | LD50 at 336 h [8]: 930 mg/kg | ED50 (Mus musculus [5]): 1.4 mg/kg | ED50 (Mus musculus [2]): 0.34 mg/kg

Cc1cc(C)n2c1CN=C(c1ccccc1F)c1cc(Cl)ccc1-2
ED50 (Mus musculus [1]): > 30 mg/kg | ED50 (Mus musculus [3]): 20.5 mg/kg | ED50 (Mus musculus [2]): 2.4 mg/kg

Cc1cc(C)n2c1CN=C(c1c(F)cccc1F)c1cc(Cl)ccc1-2
ED50 (Mus musculus [1]): 16.2 mg/kg | ED50 (Mus musculus [3]): 6.4 mg/kg | ED50 (Mus musculus [2]): 0.7 mg/kg

CN1C(=O)CN=C(c2ccccc2)c2cc(Cl)ccc21 [DIAZEPAM]
ED50 (Mus musculus [1]): 5.4 mg/kg | ED50 (Mus musculus [3]): 0.6 mg/kg | ED50 (Mus musculus [5]): 0.6 mg/kg | ED50 (Mus musculus [2]): 0.3 mg/kg
